Experimental data taken from ChEMBL document CHEMBL2384906, “Biological activity, design, synthesis and structure activity relationship of some novel derivatives of curcumin containing sulfonamides” (Eur J Med Chem, 2013).
In brackets after ≈: the same amount, converted by molar mass. Activity calls are given as the source filed them. The rule behind the calls is not given here.

Columns and labels:
Aspergillus niger [1] = assay: Antifungal activity against Aspergillus niger MTCC 1108 assessed as zone of inhibition at 80 uM after 48 hrs by disc diffusion method; type: functional; settings: MTCC 1108, 48 h, read-out: IZ
Procedure, shortened: (§1)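 Spores from 4-day potato dextrose agar cultures, suspended in sterile water at 1.5 × 10⁵ CFU/mL. 0.2 mL was spread on potato dextrose agar. 5 mm filter-paper discs soaked with test compound were laid on the lawn. Incubation was 48 h at 28 °C, then the inhibition zone was measured in mm. Fluconazole was the positive control and acetone the negative control.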

Escherichia coli [2] = assay: Antimicrobial activity against Escherichia coli ATCC 35218 after 24 hrs by broth micro serial dilution method; type: functional; settings: ATCC 35218, 24 h
Procedure, shortened: (§2)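 This was broth microdilution in autoclaved Mueller-Hinton broth. 150 µL of compound per well was serially diluted […], and 50 µL of test organism was added. Plates were incubated 24 h at 37 °C and optical density was read.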

Escherichia coli [3] = assay: Antimicrobial activity against Escherichia coli ATCC 35218 assessed as diameter of inhibition zone at 20 uM after 24 hrs by Kirby -Baur disc diffusion method; type: functional; settings: ATCC 35218, 24 h, read-out: DIZ
Procedure, shortened: (§3)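 Kirby-Bauer disc diffusion was used. Acetone stocks (160 µM) were serially doubled down to 80, 40 and 20 µM. 4 µL of each went onto 5 mm sterile paper discs, which were dried 30 min at 50 °C. Inoculum was 1.5 × 10⁸ CFU/mL diluted to 3 × 10² CFU/mL, and 50 µL was spread on Mueller-Hinton agar. After 24 h at 37 °C the inhibition-zone diameter was measured. Ciprofloxacin served as positive control.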

Pseudomonas aeruginosa [4] = assay: Antimicrobial activity against Pseudomonas aeruginosa ATCC 15499 assessed as diameter of inhibition zone at 40 uM after 24 hrs by Kirby -Baur disc diffusion method; type: functional; settings: ATCC 15499, 24 h, read-out: DIZ; procedure, shortened: as §3
Pseudomonas aeruginosa [5] = assay: Antimicrobial activity against Pseudomonas aeruginosa ATCC 15499 after 24 hrs by broth micro serial dilution method; type: functional; settings: ATCC 15499, 24 h; procedure, shortened: as §2
QG-56 = assay: Cytotoxicity against human QG56 cells after 24 hrs by MTT assay; type: functional, cell-based
Procedure, shortened: (§4)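 The MTT assay seeded 5 × 10⁴ cells per well and grew them 24 h in RPMI 1640 with compound at 2.5–200 µM. Medium without cells was the blank and adriamycin the positive control. MTT was added for 4 h at 37 °C, formazan was solubilised, and absorbance was read at 570 nm. IC50 is the concentration that cuts viability 50% against untreated cells.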

Aspergillus flavus [6] = assay: Antifungal activity against Aspergillus flavus MTCC 1021 assessed as zone of inhibition at 80 uM after 48 hrs by disc diffusion method; type: functional; settings: MTCC 1021, 48 h, read-out: IZ; procedure, shortened: as §1
Aspergillus niger [7] = assay: Antifungal activity against Aspergillus niger MTCC 1108 assessed as zone of inhibition at 40 uM after 48 hrs by disc diffusion method; type: functional; settings: MTCC 1108, 48 h, read-out: IZ; procedure, shortened: as §1
Bacillus cereus [8] = assay: Antimicrobial activity against Bacillus cereus MTCC 7350 after 24 hrs by broth micro serial dilution method; type: functional; settings: MTCC 7350, 24 h; procedure, shortened: as §2
Bacillus cereus [9] = assay: Antimicrobial activity against Bacillus cereus MTCC 7350 assessed as diameter of inhibition zone at 80 uM after 24 hrs by Kirby -Baur disc diffusion method; type: functional; settings: MTCC 7350, 24 h, read-out: DIZ; procedure, shortened: as §3
Curvularia lunata [10] = assay: Antifungal activity against Curvularia lunata MTCC 581 assessed as zone of inhibition at 20 uM after 48 hrs by disc diffusion method; type: functional; settings: MTCC 581, 48 h, read-out: IZ; procedure, shortened: as §1
Staphylococcus aureus [11] = assay: Antimicrobial activity against Staphylococcus aureus ATCC 11632 assessed as diameter of inhibition zone at 20 uM after 24 hrs by Kirby -Baur disc diffusion method; type: functional; settings: ATCC 11632, 24 h, read-out: DIZ; procedure, shortened: as §3
Aspergillus flavus [12] = assay: Antifungal activity against Aspergillus flavus MTCC 1021 after 48 hrs; type: functional; settings: MTCC 1021, 48 h
Aspergillus flavus [13] = assay: Antifungal activity against Aspergillus flavus MTCC 1021 assessed as zone of inhibition at 20 uM after 48 hrs by disc diffusion method; type: functional; procedure, shortened: as §1
Salmonella typhi [14] = assay: Antimicrobial activity against Salmonella typhi ATCC 23564 assessed as diameter of inhibition zone at 40 uM after 24 hrs by Kirby -Baur disc diffusion method; type: functional, Salmonella enterica subsp. enterica serovar Typhi; settings: Salmonella enterica, ATCC 23564, 24 h; read-out: DIZ
Curvularia lunata [15] = assay: Antifungal activity against Curvularia lunata MTCC 581 after 48 hrs; type: functional; settings: MTCC 581, 48 h
Trichoderma viride [16] = assay: Antifungal activity against Trichoderma viride MTCC 1107 assessed as zone of inhibition at 80 uM after 48 hrs by disc diffusion method; type: functional; settings: MTCC 1107, 48 h, read-out: IZ; procedure, shortened: as §1
Aspergillus niger [17] = assay: Antifungal activity against Aspergillus niger MTCC 1108 assessed as zone of inhibition at 20 uM after 48 hrs by disc diffusion method; type: functional; settings: MTCC 1108, 48 h, read-out: IZ; procedure, shortened: as §1
Curvularia lunata [18] = assay: Antifungal activity against Curvularia lunata MTCC 581 assessed as zone of inhibition at 40 uM after 48 hrs by disc diffusion method; type: functional; settings: MTCC 581, 48 h, read-out: IZ; procedure, shortened: as §1
Staphylococcus aureus [19] = assay: Antimicrobial activity against Staphylococcus aureus ATCC 11632 after 24 hrs by broth micro serial dilution method; type: functional; settings: ATCC 11632, 24 h; procedure, shortened: as §2
Staphylococcus aureus [20] = assay: Antimicrobial activity against Staphylococcus aureus ATCC 11632 assessed as diameter of inhibition zone at 40 uM after 24 hrs by Kirby -Baur disc diffusion method; type: functional; settings: ATCC 11632, 24 h, read-out: DIZ; procedure, shortened: as §3
Aspergillus niger [21] = assay: Antifungal activity against Aspergillus niger MTCC 1108 after 48 hrs; type: functional; settings: MTCC 1108, 48 h
HeLa = assay: Cytotoxicity against human HeLa cells after 24 hrs by MTT assay; type: functional, cell-based; procedure, shortened: as §4
Pseudomonas aeruginosa [22] = assay: Antimicrobial activity against Pseudomonas aeruginosa ATCC 15499 assessed as diameter of inhibition zone at 80 uM after 24 hrs by Kirby -Baur disc diffusion method; type: functional; settings: ATCC 15499, 24 h, read-out: DIZ; procedure, shortened: as §3
Salmonella typhi [23] = assay: Antimicrobial activity against Salmonella typhi ATCC 23564 after 24 hrs by broth micro serial dilution method; type: functional, Salmonella enterica subsp. enterica serovar Typhi; settings: Salmonella enterica, ATCC 23564, 24 h
HCT-116 = assay: Cytotoxicity against human HCT116 cells after 24 hrs by MTT assay; type: functional, cell-based; procedure, shortened: as §4
HepG2 = assay: Cytotoxicity against human HepG2 cells after 24 hrs by MTT assay; type: functional, cell-based; procedure, shortened: as §4
Escherichia coli [24] = assay: Antimicrobial activity against Escherichia coli ATCC 35218 assessed as diameter of inhibition zone at 80 uM after 24 hrs by Kirby -Baur disc diffusion method; type: functional; settings: ATCC 35218, 24 h, read-out: DIZ; procedure, shortened: as §3
Pseudomonas aeruginosa [25] = assay: Antimicrobial activity against Pseudomonas aeruginosa ATCC 15499 assessed as diameter of inhibition zone at 20 uM after 24 hrs by Kirby -Baur disc diffusion method; type: functional; procedure, shortened: as §3
Mus musculus = assay: Antiinflammatory activity in mouse assessed as inhibition of carrageenan-induced increase in paw volume at 200 mg/kg administered 1 hr prior to carrageenan challenge measured after 3 hrs relative to control; type: functional
Procedure, shortened: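 Mice were fasted 2 h and placed in groups of five. Controls received saline i.p. Phenylbutazone was given at 100 mg/kg i.p., curcumin at 200 mg/kg i.p., and derivatives at 200 mg/kg. After 1 h, 0.1 mL of 1% carrageenan in saline was injected subplantar into the right hind paw. Paw volume was followed by plethysmometer for 3 h, and % inhibition was calculated as (Vc − Vt)/Vc × 100.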

Trichoderma viride [26] = assay: Antifungal activity against Trichoderma viride MTCC 1107 after 48 hrs; type: functional; settings: MTCC 1107, 48 h
Trichoderma viride [27] = assay: Antifungal activity against Trichoderma viride MTCC 1107 assessed as zone of inhibition at 20 uM after 48 hrs by disc diffusion method; type: functional; settings: MTCC 1107, 48 h, read-out: IZ; procedure, shortened: as §1
Aspergillus flavus [28] = assay: Antifungal activity against Aspergillus flavus MTCC 1021 assessed as zone of inhibition at 40 uM after 48 hrs by disc diffusion method; type: functional; settings: MTCC 1021, 48 h, read-out: IZ; procedure, shortened: as §1
Staphylococcus aureus [29] = assay: Antimicrobial activity against Staphylococcus aureus ATCC 11632 assessed as diameter of inhibition zone at 80 uM after 24 hrs by Kirby -Baur disc diffusion method; type: functional; settings: ATCC 11632, 24 h, read-out: DIZ; procedure, shortened: as §3
Salmonella typhi [30] = assay: Antimicrobial activity against Salmonella typhi ATCC 23564 assessed as diameter of inhibition zone at 80 uM after 24 hrs by Kirby -Baur disc diffusion method; type: functional, Salmonella enterica subsp. enterica serovar Typhi; settings: Salmonella enterica, ATCC 23564, 24 h; read-out: DIZ
Curvularia lunata [31] = assay: Antifungal activity against Curvularia lunata MTCC 581 assessed as zone of inhibition at 80 uM after 48 hrs by disc diffusion method; type: functional; settings: MTCC 581, 48 h, read-out: IZ; procedure, shortened: as §1
Salmonella typhi [32] = assay: Antimicrobial activity against Salmonella typhi ATCC 23564 assessed as diameter of inhibition zone at 20 uM after 24 hrs by Kirby -Baur disc diffusion method; type: functional, Salmonella enterica subsp. enterica serovar Typhi; settings: Salmonella enterica, ATCC 23564, 24 h; read-out: DIZ
Bacillus cereus [33] = assay: Antimicrobial activity against Bacillus cereus MTCC 7350 assessed as diameter of inhibition zone at 40 uM after 24 hrs by Kirby -Baur disc diffusion method; type: functional; settings: MTCC 7350, 24 h, read-out: DIZ; procedure, shortened: as §3
Trichoderma viride [34] = assay: Antifungal activity against Trichoderma viride MTCC 1107 assessed as zone of inhibition at 40 uM after 48 hrs by disc diffusion method; type: functional; settings: MTCC 1107, 48 h, read-out: IZ; procedure, shortened: as §1
Escherichia coli [35] = assay: Antimicrobial activity against Escherichia coli ATCC 35218 assessed as diameter of inhibition zone at 40 uM after 24 hrs by Kirby -Baur disc diffusion method; type: functional; settings: ATCC 35218, 24 h, read-out: DIZ; procedure, shortened: as §3
Bacillus cereus [36] = assay: Antimicrobial activity against Bacillus cereus MTCC 7350 assessed as diameter of inhibition zone at 20 uM after 24 hrs by Kirby -Baur disc diffusion method; type: functional; settings: MTCC 7350, 24 h, read-out: DIZ; procedure, shortened: as §3

With `COc1ccc(NS(=O)(=O)c2ccc(/N=C(/C=C(O)/C=C/c3ccc(O)c(OC)c3)\C=C\c3ccc(O)c(OC)c3)cc2)nn1` the zone of inhibition at 80 µM (Aspergillus niger [1]) was 14 mm, the MIC (Escherichia coli [2]) was 20 µM (≈ 12.6 µg/mL) and the zone of inhibition at 20 µM (Escherichia coli [3]) was 16 mm. For the same compound, the zone of inhibition at 40 µM (Pseudomonas aeruginosa [4]) was 10 mm, the MIC (Pseudomonas aeruginosa [5]) was 20 µM (≈ 12.6 µg/mL) and the IC50 (QG-56) was 25 µM. For the same compound, the zone of inhibition at 80 µM (Aspergillus flavus [6]) was 10 mm, the zone of inhibition at 40 µM (Aspergillus niger [7]) was 14 mm and the MIC (Bacillus cereus [8]) was 20 µM (≈ 12.6 µg/mL). It also gave a zone of inhibition at 80 µM (Bacillus cereus [9]) of 14 mm, a zone of inhibition at 20 µM (Curvularia lunata [10]) of 12 mm and a zone of inhibition at 20 µM (Staphylococcus aureus [11]) of 9 mm. For the same compound, the MIC (Aspergillus flavus [12]) was over 80 µM, the “inhibition zone (IZ)” value (Aspergillus flavus [13]) was “inactive” and the zone of inhibition at 40 µM (Salmonella typhi [14]) was 16 mm. The MIC (Curvularia lunata [15]) was 20 µM (≈ 12.6 µg/mL), the zone of inhibition at 80 µM (Trichoderma viride [16]) was 19 mm and the zone of inhibition at 20 µM (Aspergillus niger [17]) was 10 mm. It also gave a zone of inhibition at 40 µM (Curvularia lunata [18]) of 15 mm, an MIC (Staphylococcus aureus [19]) of 20 µM (≈ 12.6 µg/mL) and a zone of inhibition at 40 µM (Staphylococcus aureus [20]) of 14 mm. It also gave an MIC (Aspergillus niger [21]) of 40 µM (≈ 25.2 µg/mL), an IC50 (HeLa) of 50 µM and a zone of inhibition at 80 µM (Pseudomonas aeruginosa [22]) of 14 mm. For the same compound, the MIC (Salmonella typhi [23]) was 20 µM (≈ 12.6 µg/mL), the IC50 (HCT-116) was 25 µM and the IC50 (HepG2) was 25 µM. For the same compound, the zone of inhibition at 80 µM (Escherichia coli [24]) was 21 mm, the “diameter of the inhibition zone (DIZ)” value (Pseudomonas aeruginosa [25]) was “inactive” and the inhibition in vivo at 200 mg/kg (Mus musculus) was 35.4%. It also gave an MIC (Trichoderma viride [26]) of 20 µM (≈ 12.6 µg/mL), a zone of inhibition at 20 µM (Trichoderma viride [27]) of 12 mm and a zone of inhibition at 40 µM (Aspergillus flavus [28]) of 9 mm. It also gave a zone of inhibition at 80 µM (Staphylococcus aureus [29]) of 17 mm, a zone of inhibition at 80 µM (Salmonella typhi [30]) of 19 mm and a zone of inhibition at 80 µM (Curvularia lunata [31]) of 18 mm. For the same compound, the zone of inhibition at 20 µM (Salmonella typhi [32]) was 13 mm, the zone of inhibition at 40 µM (Bacillus cereus [33]) was 11 mm and the zone of inhibition at 40 µM (Trichoderma viride [34]) was 16 mm. For the same compound, the zone of inhibition at 40 µM (Escherichia coli [35]) was 18 mm and the zone of inhibition at 20 µM (Bacillus cereus [36]) was 9 mm.
